Results published in ChEMBL document CHEMBL4325910, “Design and synthesis of rosiglitazone-ferulic acid-nitric oxide donor trihybrids for improving glucose tolerance” (Eur J Med Chem, 2019).
Calls of active or inactive are those of the source. The rule behind the calls is not given here.

Assays:
[1] = test system: L02; assay: Inhibition of cellular glucose output in dexamethasone-induced insulin resistant human L02 cells assessed as insulin-stimulated glucose uptake at 10 uM preincubated for 24 hrs followed by insulin stimulation measured after 24 hrs by glucose oxidase method (reference value: 4.5 +/- 0.7%); format: functional; design: scale not given: the % may be the effect or the level left
[2] = test system: 3T3-L1; assay: Induction of insulin-stimulated 2-NBDG uptake in TNF-alpha-induced insulin resistant mouse 3T3L1 cells at 10 uM preincubated for 48 hrs followed by 2-NBDG addition measured after 30 mins in presence of insulin by fluorescence assay; format: functional, cell-based
Method in brief: (§1)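 Day-8 differentiated 3T3-L1 adipocytes received TNF-α (4 ng/mL) daily for 4 days. They were pretreated in triplicate for 48 h (C-PTIO 20 μM where indicated), then given 100 μM 2-NBDG at 37 °C for 30 min in the dark, with or without insulin. After KRP washes, fluorescence was read at Ex/Em 485/515 nm. Three experiments, mean ± SD.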

[3] = test system: 3T3-L1; assay: Induction of insulin-stimulated 2-NBDG uptake in TNF-alpha-induced insulin resistant mouse 3T3L1 cells preincubated for 48 hrs followed by 2-NBDG addition measured after 30 mins in presence of insulin by fluorescence assay; format: functional, cell-based; method in brief: as §1
[4] = Toxicity in spontaneous db/db BKS.Cg-Dock7m +/+ Leprdb/J mouse assessed as body weight gain at 27 umol/kg, po administered as daily dose via gavage treated for 18 days measured post last dose (reference value: 5.6 +/- 2.1 g); format: organism-based; settings: in vivo, 432 h
[5] = test system: 3T3-L1; assay: Induction of adipogenesis in mouse 3T3L1 preadipocytes assessed as increase in intracellular triglyceride level at 10 uM treated every other day up to day 14 by AdipoRed staining based confocal microscopic method; format: functional, cell-based
Method in brief: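 3T3-L1 preadipocytes were grown to confluence plus 48 h. Differentiation was induced with 1.0 μM dexamethasone, 0.5 mM IBMX and 1.0 μg/mL insulin for 48 h, then insulin alone. Compound or 0.1% DMSO was added every other day to day 14. Cells were washed in KRP, stained with AdipoRed for 15 min in the dark, imaged confocally and read at Ex/Em 485/572 nm.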

[6] = Metabolic stability in human liver microsomes after 0.5 hrs in presence of NADPH by HPLC analysis; format: ADME, Microsome; settings: read-out: Stability
Method in brief: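 Compound (100 mM DMSO stock) was added in triplicate to 0.1 M phosphate buffer pH 7.4 with 3.3 mM MgCl2 and human liver microsomes, then preincubated 5 min at 37 °C. NADPH (1.3 mM stock) was added and incubation continued 0, 0.5, 1, 2 or 6 h. Acetonitrile quench, then HPLC at 254 nm.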

[7] = test system: Platelet; assay: Antiplatelet activity in platelet rich plasma (unknown origin) assessed as inhibition of arachidonic acid-induced platelet aggregation; format: functional, cell-based
[8] = test system: Platelet; assay: Antiplatelet activity in platelet rich plasma (unknown origin) assessed as inhibition of ADP-induced platelet aggregation; format: functional, cell-based
[9] = molecular target: Voltage-gated inwardly rectifying potassium channel KCNH2 (Homo sapiens, UniProt Q12809); assay: Inhibition of human ERG expressed in CHO cells by patch clamp assay; format: cell-based
Chain of Voltage-gated inwardly rectifying potassium channel KCNH2 (Q12809 whole entry): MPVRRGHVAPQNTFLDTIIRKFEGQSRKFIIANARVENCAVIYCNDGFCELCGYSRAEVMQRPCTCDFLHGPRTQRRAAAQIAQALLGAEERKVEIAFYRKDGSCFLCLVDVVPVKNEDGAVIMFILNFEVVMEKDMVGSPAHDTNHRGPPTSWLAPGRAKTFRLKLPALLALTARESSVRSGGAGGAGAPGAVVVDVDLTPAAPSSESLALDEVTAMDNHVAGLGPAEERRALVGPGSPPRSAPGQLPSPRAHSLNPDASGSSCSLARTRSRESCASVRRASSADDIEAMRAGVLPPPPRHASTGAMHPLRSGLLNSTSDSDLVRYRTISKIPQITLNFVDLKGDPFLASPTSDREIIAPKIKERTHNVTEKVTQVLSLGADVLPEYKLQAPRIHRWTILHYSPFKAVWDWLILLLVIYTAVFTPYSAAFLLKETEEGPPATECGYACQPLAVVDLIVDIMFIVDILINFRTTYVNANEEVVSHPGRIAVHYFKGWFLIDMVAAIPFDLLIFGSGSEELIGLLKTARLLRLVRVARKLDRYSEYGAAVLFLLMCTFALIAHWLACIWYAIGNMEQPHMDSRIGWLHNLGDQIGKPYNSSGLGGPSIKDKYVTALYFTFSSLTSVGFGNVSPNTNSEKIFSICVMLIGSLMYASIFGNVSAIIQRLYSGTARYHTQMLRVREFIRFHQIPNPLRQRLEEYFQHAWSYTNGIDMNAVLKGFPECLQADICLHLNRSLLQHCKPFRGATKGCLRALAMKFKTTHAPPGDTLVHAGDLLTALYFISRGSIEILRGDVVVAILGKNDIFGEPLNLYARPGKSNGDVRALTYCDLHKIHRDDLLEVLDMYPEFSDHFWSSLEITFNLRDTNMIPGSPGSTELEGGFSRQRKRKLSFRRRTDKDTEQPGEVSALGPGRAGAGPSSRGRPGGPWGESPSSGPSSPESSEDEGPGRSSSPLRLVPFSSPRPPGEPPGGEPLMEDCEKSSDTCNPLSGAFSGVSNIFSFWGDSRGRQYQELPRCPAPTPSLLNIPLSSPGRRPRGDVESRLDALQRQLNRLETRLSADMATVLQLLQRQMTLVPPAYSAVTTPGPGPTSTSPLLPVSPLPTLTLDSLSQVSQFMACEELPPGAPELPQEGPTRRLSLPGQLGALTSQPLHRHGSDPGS

[10] = molecular target: T1, hERG (KCNH2) (Homo sapiens, UniProt Q12809); assay: Inhibition of human ERG expressed in CHO cells at 1.25 uM by patch clamp assay relative to control; format: cell-based; settings: CHO cells that express hERG
T1 sequence (Q12809 whole entry): as above

[11] = molecular target: T1, hERG (KCNH2); assay: Inhibition of human ERG expressed in CHO cells at 2.5 uM by patch clamp assay relative to control; format: cell-based; settings: CHO cells that express hERG
[12] = molecular target: T1, hERG (KCNH2); assay: Inhibition of human ERG expressed in CHO cells at 5 uM by patch clamp assay relative to control; format: cell-based; settings: CHO cells that express hERG
[13] = molecular target: T1, hERG (KCNH2); assay: Inhibition of human ERG expressed in CHO cells at 10 uM by patch clamp assay relative to control; format: cell-based; settings: CHO cells that express hERG
[14] = molecular target: T1, hERG (KCNH2); assay: Inhibition of human ERG expressed in CHO cells at 20 uM by patch clamp assay relative to control; format: cell-based; settings: CHO cells that express hERG
[15] = molecular target: T1, hERG (KCNH2); assay: Inhibition of human ERG expressed in CHO cells at 40 uM by patch clamp assay relative to control; format: cell-based; settings: CHO cells that express hERG
[16] = Toxicity in po dosed ICR mouse administered as single dose via gavage treated on day 1 and measured daily up to 14 days; format: organism-based; settings: in vivo
Method in brief: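 Mice of both sexes, 7 weeks old, were randomized and given one oral gavage dose on day 1. Dose levels were 500, 1000, 2000, 3000, 4000 or 5000 mg/kg, or 2000, 4000 and 5000 mg/kg, with n = 10 per group. Behaviour, health and mortality were checked daily for 14 days, and total deaths were counted on day 14. LD50 was calculated with 95% confidence limits.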

[17] = molecular target: T2, Aquaporin-2 (Homo sapiens, UniProt P41181); assay: Induction of membrane translocation of biotinylated human AQP2 expressed in rat IMCD cells at 10 to 50 uM after 30 mins by Western blot analysis; format: cell-based; settings: 0.5 h
T2 sequence (P41181 whole entry): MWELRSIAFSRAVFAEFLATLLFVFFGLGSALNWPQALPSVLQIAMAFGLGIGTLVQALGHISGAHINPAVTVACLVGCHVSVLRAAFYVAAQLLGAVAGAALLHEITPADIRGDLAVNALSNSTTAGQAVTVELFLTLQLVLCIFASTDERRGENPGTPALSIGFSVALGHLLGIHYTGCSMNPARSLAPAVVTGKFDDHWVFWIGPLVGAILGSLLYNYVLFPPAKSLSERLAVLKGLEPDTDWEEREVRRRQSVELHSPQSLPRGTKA
Method in brief: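 Human AQP2-transfected primary rat IMCD cells were treated for 30 min. Surface proteins were biotinylated with sulfo-NHS-LC-biotin (3 mg/mL, 60 min, 4 °C), then cells lysed in 1% NP-40 and pulled down overnight on streptavidin beads. Biotinylated and total AQP2 (30 μg/lane) were blotted with anti-AQP2 and quantified by densitometry as the biotinylated/total ratio. Three experiments, mean ± SD.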

[18] = molecular target: T2, Aquaporin-2; assay: Induction of membrane translocation of biotinylated human AQP2 expressed in rat IMCD cells at 10 to 50 uM after 30 mins by FITC-staining based confocal fluorescence microscopic analysis; format: cell-based; settings: 0.5 h
Method in brief: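 Primary SD rat IMCD cells, day 5, were transfected with a human AQP2 plasmid (5 h, serum-free) and cultured 48 h. They were treated for 30 min, with 0.1% DMSO as vehicle and forskolin 100 μM as reference. Cells were fixed in paraformaldehyde, permeabilized with Triton X-100 and quenched with H2O2/methanol. They were stained with FITC-anti-AQP2 and imaged by confocal microscopy.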

[19] = test system: Platelet; assay: Antiplatelet activity in platelet rich plasma (unknown origin) assessed as inhibition of arachidonic acid-induced platelet aggregation at 4 mM relative to control; format: functional
[20] = test system: Platelet; assay: Antiplatelet activity in platelet rich plasma (unknown origin) assessed as inhibition of ADP-induced platelet aggregation at 1 mM relative to control; format: functional
[21] = test system: 3T3-L1; assay: Induction of superoxide dismutase level in TNF-alpha-induced insulin resistant mouse 3T3L1 cells at 10 uM after 48 hrs; format: functional, cell-based
Method in brief: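 3T3-L1 preadipocytes were differentiated, and mature adipocytes made insulin resistant with TNF-α (4 ng/mL) daily for 4 days. Cells were then treated in triplicate for 48 h, with or without 20 μM C-PTIO. Lysate GSH, SOD and MDA were measured with kits. Three experiments, mean ± SD.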

| Compound | Activity [1] | Activity [2] | EC50 [3] | Activity [4] | Activity [5] | IC50 [7] | IC50 [8] | IC50 [9] | inhibition at 1.25 µM [10] | inhibition at 2.5 µM [11] | inhibition at 5 µM [12] | inhibition at 10 µM [13] | inhibition at 20 µM [14] | inhibition at 40 µM [15] | LD50 at 336 h [16] | Activity [17] | Activity [18] | also measured |
| --- | --- | --- | --- | --- | --- | --- | --- | --- | --- | --- | --- | --- | --- | --- | --- | --- | --- | --- |
| CCN(CC)/[N+]([O-])=N/OCOC(=O)/C=C/c1ccc(OC(=O)OCN2C(=O)SC(Cc3ccc(OCCN(C)c4ccccn4)cc3)C2=O)c(OC)c1 (stereo not drawn) | 47.8% | Active | 1.08 µM | 3.4 g | Active | 700 µM | 2100 µM | > 40 µM | 9.06% | 10.8% | 14.5% | 18% | 26.2% | 39.5% | > 5000 mg/kg | Not Active | Not Active | remaining at 0.5 h [6]: 94.3% |
| CN(CCOc1ccc(CC2SC(=O)NC2=O)cc1)c1ccccn1 (stereo not drawn) [ROSIGLITAZONE] | 11.8% | Active | 1.72 µM | 6.6 g | Active | 6400 µM | 5700 µM | 29.5 µM | 9.38% | 17.3% | 23.3% | 30.1% | 42.5% | 57.9% | 2580 mg/kg | Active | Active | inhibition at 4000 µM [19]: 42.2%; inhibition at 1000 µM [20]: 6.1%; Activity [21]: Active |
